As a reminder, the CC50 is the concentration at which the toxic effect on the cells reaches its halfway point. As usually defined, the IC50 is the concentration at which inhibition is half-maximal. The low end stands for greater potency, the high end for weaker potency.

In brackets after ≈: the same amount, converted by molar mass. Some results are limits rather than exact numbers.

Results on 20 compounds are retold here after ChEMBL document CHEMBL1132334, “Discovery of 1,6-naphthyridines as a novel class of potent and selective human cytomegalovirus inhibitors” (J Med Chem, 1999).

The test system of assay [1] is Hs68. The assay can be described thus: Cytotoxicity in the human fibroblast Hs 68 cell line. It is filed as functional. In a few lines: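 Hs68 fibroblasts plated at 1000 cells/well and incubated overnight. Medium then replaced with compound, six serial 2-fold dilutions (3.2-100 µg/mL) in triplicate, for 72 h. Proliferation read by [³H]thymidine uptake with scintillation counting and expressed as percent of untreated control; CC50 is the concentration giving 50% inhibition.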

A further assay concerns Human betaherpesvirus 5. The assay can be described thus: Anti-HCMV activity in the human fibroblast Hs 68 cell line. It is filed as functional, organism-based. The following applies: Human betaherpesvirus 5, Hs68. The essentials: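 Hs68 human fibroblasts infected with HCMV strain AD169 at MOI 0.001, with or without compound, incubated 7 days. Plaques then counted under the microscope. Mean of duplicate values, experiments done at least twice.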

For assay [2], the system named is Hs68. Briefly: Cytotoxicity in the Hs 68 cell line. It is filed as functional. To be noted: Homo sapiens.

As for `CC(C)Oc1ccccc1CNC(=O)c1ccc2cncc(Cl)c2n1`, the midpoint of cytotoxicity in the assay with Hs68 [1], the CC50, lay at 6 µg/mL (≈ 16.9 µM). Further, the IC50 with Human betaherpesvirus 5 amounted to 0.03 µg/mL (≈ 0.0843 µM).
`COc1cccc(CNC(=O)c2ccc3cnccc3n2)c1` gave a cytotoxic concentration (CC50) in the assay on Hs68 [2] of 100 µg/mL (≈ 341 µM). For the same compound, in the assay on Human betaherpesvirus 5, 2.1 µg/mL (≈ 7.16 µM) corresponded to half-maximal inhibition (IC50).
In the assay with Hs68 [2], `COc1ccc(CNC(=O)c2ccc3cnccc3n2)cc1` gave a 50% cytotoxic concentration (CC50) of 50 µg/mL (≈ 170 µM). This compound showed a concentration for half-maximal inhibition (IC50) in the assay with Human betaherpesvirus 5 of over 50 µg/mL.
`O=C(NCc1ccccc1)c1ccc2cnccc2n1` registered a half-maximal cytotoxic concentration (CC50) with Hs68 [1] of 71 µg/mL (≈ 270 µM). The compound also displayed a half-maximal inhibitory concentration (IC50) in the assay on Human betaherpesvirus 5 of 1 µg/mL (≈ 3.8 µM).
For `CC(C)Oc1ccccc1CNC(=O)c1ccc2cncc(Br)c2n1`, in that order: 9 µg/mL (≈ 22.5 µM) and 0.15 µg/mL (≈ 0.375 µM).
In turn, `CC(C)Oc1cccc(CNC(=O)c2ccc3cnccc3n2)c1` came in with a CC50 with Hs68 [1] of 8.4 µg/mL (≈ 26.1 µM). Also, the half-maximal inhibitory concentration (IC50) in the assay with Human betaherpesvirus 5 was 3.6 µg/mL (≈ 11.2 µM).
For `O=C(NCc1ccc(Br)cc1)c1ccc2cnccc2n1`, in that order: 10 µg/mL (≈ 29.2 µM) and over 10 µg/mL.
In turn, `O=C(Nc1ccccc1)c1ccc2cnccc2n1` had a 50% cytotoxic concentration (CC50) in the assay on Hs68 [2] of 50 µg/mL (≈ 201 µM). For the same compound, the IC50 in the assay on Human betaherpesvirus 5 turned out to be 50 µg/mL (≈ 201 µM).
For the compound `CC[C@@H](C)Oc1ccccc1CNC(=O)c1ccc2cnccc2n1`, the CC50 with Hs68 [1] came to 0.1 µg/mL (≈ 0.298 µM). The same compound yielded an IC50 in the assay with Human betaherpesvirus 5 of 0.003 µg/mL (≈ 0.00894 µM).
`CC(C)(C)Oc1ccccc1CNC(=O)c1ccc2cnccc2n1` registered a 50% cytotoxic concentration (CC50) in the assay with Hs68 [1] of 4.4 µg/mL (≈ 13.1 µM). Moreover, the IC50 in the assay with Human betaherpesvirus 5 is 0.04 µg/mL (≈ 0.119 µM).
Turning to `O=C(NCc1ccccc1Br)c1ccc2cnccc2n1`, in the assay with Hs68 [1], the CC50 worked out at 100 µg/mL (≈ 292 µM). The compound further gave an IC50 in the assay on Human betaherpesvirus 5 of 0.7 µg/mL (≈ 2.05 µM).
For `CC[C@H](C)Oc1ccccc1CNC(=O)c1ccc2cnccc2n1`, in that order: 3.1 µg/mL (≈ 9.24 µM) and 0.03 µg/mL (≈ 0.0894 µM).
In the assay with Hs68 [1], `C=Cc1cncc2ccc(C(=O)NCc3ccccc3OC(C)C)nc12` showed a half-maximal cytotoxic concentration (CC50) of 17 µg/mL (≈ 48.9 µM). In addition, the IC50 with Human betaherpesvirus 5 came to 0.003 µg/mL (≈ 0.00864 µM).
The corresponding values for `O=C(NCCc1ccccc1)c1ccc2cnccc2n1` are 5 µg/mL (≈ 18 µM) and 0.78 µg/mL (≈ 2.81 µM).
For the compound `O=C(NCc1cccc(Br)c1)c1ccc2cnccc2n1`, the CC50 in the assay with Hs68 [1] came to 50 µg/mL (≈ 146 µM). In the assay with Human betaherpesvirus 5, this compound displayed a half-inhibitory concentration (IC50) of 2.2 µg/mL (≈ 6.43 µM).
As for `COc1ccccc1CCNC(=O)c1ccc2cnccc2n1`, the cytotoxic concentration (CC50) in the assay on Hs68 [2] turned out to be 17 µg/mL (≈ 55.3 µM). In the assay with Human betaherpesvirus 5, this compound showed a concentration for half-maximal inhibition (IC50) of 6 µg/mL (≈ 19.5 µM).
In the case of `Cc1cncc2ccc(C(=O)NCc3ccccc3OC(C)C)nc12`, the cytotoxic concentration (CC50) with Hs68 [1] stood at 3 µg/mL (≈ 8.94 µM). For the same compound, the half-maximal inhibitory concentration (IC50) in the assay with Human betaherpesvirus 5 was 0.0004 µg/mL (≈ 0.00119 µM).
`CC(C)Oc1ccccc1CNC(=O)c1ccc2cnccc2n1`: the CC50 in the assay on Hs68 [1] amounted to 2.5 µg/mL (≈ 7.78 µM). Inhibition in the assay with Human betaherpesvirus 5 was half-maximal at 0.005 µg/mL (≈ 0.0156 µM) (IC50).
`COc1ccccc1CNC(=O)c1cc(C)c2cnccc2n1` gave a CC50 in the assay on Hs68 [1] of 8 µg/mL (≈ 26 µM). Also, the IC50 in the assay on Human betaherpesvirus 5 was 11 µg/mL (≈ 35.8 µM).
In the assay on Hs68 [2], `Nc1nc2c(ncn2COC(CO)CO)c(=O)[nH]1` [GANCICLOVIR] registered a 50% cytotoxic concentration (CC50) of 12.5 µg/mL (≈ 49 µM). In addition, half-maximal inhibition in the assay with Human betaherpesvirus 5 (IC50) was put at 0.3 µg/mL (≈ 1.18 µM).
